MEKK2wt PB1 HTS = raises or lowers MEK5 binding to wildtype human MEKK2 PB1 domain; Q9Y2U5; bead flow cytometry, Alexa488-MEK5 binding to MEKK2 WT; actives lie on both sides; binding response (% of control), % at 10 µM; 290,000 compounds, 1.1% hits; AID 1531; in the data active means binding response below about 67% or above about 130%
B2AR ag = agonists of human beta-2 adrenergic receptor inducing internalization; P07550; Am2.2-beta2AR cells, FAP receptor internalization, flow cytometry; response, % (concentration not given with the values); 340,000 compounds, 0.43% hits; AID 504454;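 active means response above a set limit, near 3 SD of response in nonfluorescent compounds, cut at about 42% in these data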
ATG4B inhibitor = ATG4B (human) cysteine protease inhibition; Q9Y4P1; ATG4B cleavage of LC3-PLA2, NBD-HPC fluorescence, 1 h; inhibition, % at 8.33 µM; 340,000 compounds, 0.51% hits; in the data active means inhibition above about 40%
Target sequence (Q9Y4P1 whole entry, looked up): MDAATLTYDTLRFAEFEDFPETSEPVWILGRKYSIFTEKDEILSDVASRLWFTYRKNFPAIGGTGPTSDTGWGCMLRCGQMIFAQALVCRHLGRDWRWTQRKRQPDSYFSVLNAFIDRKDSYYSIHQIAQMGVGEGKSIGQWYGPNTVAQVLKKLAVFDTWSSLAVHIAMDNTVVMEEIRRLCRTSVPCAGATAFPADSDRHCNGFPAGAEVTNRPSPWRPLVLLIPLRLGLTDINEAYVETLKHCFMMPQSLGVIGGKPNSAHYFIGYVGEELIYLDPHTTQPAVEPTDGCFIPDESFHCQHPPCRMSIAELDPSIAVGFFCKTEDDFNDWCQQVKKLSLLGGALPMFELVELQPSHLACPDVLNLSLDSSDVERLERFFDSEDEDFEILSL
MEKK3 PB1 HTS = raises or lowers MEK5 binding to the human MEKK3 PB1 domain; Q99759; bead-based flow cytometry, Alexa488-MEK5 binding to MEKK3; actives lie on both sides; 0 = blocked by unlabeled MEK5, 100 = vehicle; binding response (% of control), % at 10 µM; 290,000 compounds, 1.4% hits;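 active means binding response more than 3 SD above or below the average of its plate-row segment, actives on both sides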;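 further: Alexa488 bead fluorescence after subtracting the streptavidin-only scavenger bead signal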
Dynein cargo inh = blocks dynein driven cargo transport along microtubules; 3617.4 mouse cells, GR-EGFP nuclear translocation imaging; test concentration mostly 20 µM; stimulated with dexamethasone, 1 µM; hits give low values; z-score, hits read low; 220,000 compounds, 0.47% hits;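 active means plate z-score of nuclear minus cytoplasmic receptor signal below a set negative limit, without overly bright fluorescence or cell loss, cut at about -3.5 in these data, passing the limit was not always enough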;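 further: z-score of nuclear minus cytoplasmic ring GR-EGFP intensity difference per well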
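medium = tetracycline-free induction medium containing charcoal-stripped FBS | also added = 1.0 µM final dexamethasone stimulus | schedule = 48 h induction, 1 h compound, 30 min dex at 37 °C | technique = fixed, Hoechst-stained cells imaged at 10x for EGFP | measure = GR-EGFP nuclear translocation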
MEKK2mut PB1 HTS = signal of MEK5 binding to mutant human MEKK2 PB1 domain; percent response, % at 10 µM; bead flow cytometry, Alexa488-MEK5 binding to MEKK2 mutant; 290,000 compounds, 0.35% hits; in the data active means percent response above about 24%, passing the limit was not always enough
An asterisk follows results filed as active; nt = not tested or not shown. This is a sample that favours compounds with a hit; in the whole collection about 2.9% have one here.

SMILES	MEKK2wt PB1 HTS	B2AR ag	ATG4B inhibitor	MEKK3 PB1 HTS	Dynein cargo inh	MEKK2mut PB1 HTS
O=C1NC(=O)N(c2ccc(F)cc2)C(=O)/C1=C/c1ccc(N2CCOCC2)cc1	99.0	0.3	-8.9	99.0	-0.874	-3.0
O=C1NC(=S)N(c2ccccc2)C(=O)/C1=C/c1ccco1	105.0	4.1	58.6*	106.0	nt	2.0
O=[N+]([O-])c1c(Cl)c(Cl)c(Cl)c(Cl)c1Cl	nt	4.2	5.8	nt	nt	nt
NC(N)=N/N=C/c1cn(-c2ccccc2)nc1-c1cccs1	184.0*	22.1	-4.5	103.0	-6.62	27.0
O=c1[nH]c(=O)n(-c2cccc(F)c2)c(O)c1/C=C1\C=Nc2ccccc21	101.0	44.4*	3.1	105.0	nt	6.0
O=C1NC(=O)N(Cc2ccc(F)cc2)C(=O)/C1=C\c1ccc(N2CCCC2)cc1	18.0*	13.8	-1.3	93.0	-1.5	10.0
CN(C)c1ccc(/C=C/C=C/c2sc3ccccc3[n+]2C)cc1	4.0*	16.8	0.9	98.0	-0.28	8.0
CN1C(=O)C[N+]([O-])=C(c2ccccc2)c2cc(Cl)ccc21	nt	-1.0	3.7	nt	nt	nt
COc1cc(/C=C(/C)[N+](=O)[O-])ccc1OCc1ccccc1Cl	91.0	48.0*	23.4	89.0	-2.02	-4.0
O=c1[nH]c(=S)[nH]c(O)c1/C=C1/C=c2ccccc2=N1	103.0	51.7*	5.8	105.0	nt	3.0
C[C@@H]1C[C@@H]([C@H](O)CC2CC(=O)NC(=O)C2)C(=O)[C@@H](C)C1	nt	11.5	8.3	nt	nt	nt
COC(=O)C1=C(c2ccccc2OCc2ccccc2)C[C@@H]2CC[C@H]1N2C(=O)NCCOc1ccc(OC)cc1	nt	1.8	-14.3	nt	nt	nt
C=C1C(=O)O[C@@H]2C[C@@H](C)[C@@H]3C=CC(=O)[C@@]3(C)[C@@H](O)[C@H]12	95.0	40.1	-1.0	95.0	-3.63*	4.0
CSc1nc(Cl)c(Br)c(N2CC2)n1	nt	-2.7	-5.6	nt	nt	nt
CCOC(=O)C1C(OC(=O)c2ccccc2)CC2CCC1N2C (stereo unspecified)	nt	2.2	-5.7	nt	nt	nt
CC[N+](CC)(CC)CCCOC(=O)C(O)(c1ccccc1)C1CCCCC1 (stereo unspecified)	102.0	-0.2	-5.9	100.0	-0.017	8.0
O=C1NC(=S)NC(=O)C1=Cc1cccn1-c1ccc(O)cc1	82.0	71.4*	3.4	100.0	-0.381	-12.0
Cc1ccc(/C=C2\C(=O)NC(=S)N(c3ccccc3F)C2=O)s1	111.0	70.5*	-5.0	106.0	-3.67*	10.0
CCC(C)C1NC(=O)C(NC(=O)C(CC(C)C)N(C)C(=O)C2CCCN2C(=O)C(C)O)C(C)OC(=O)C(Cc2ccc(OC)cc2)N(C)C(=O)C2CCCN2C(=O)C(CC(C)C)NC(=O)[C@H](C)C(=O)[C@H](C(C)C)OC(=O)CC1O (stereo partly specified)	nt	42.1*	8.7	nt	nt	nt
COc1cc(C=C2C(=O)NC(=O)NC2=O)ccc1OCc1ccc([N+](=O)[O-])cc1	80.0	-3.0	-3.5	101.0	0.952	-9.0
CC(=O)C1CCC2C3CCC4CC(O)CCC4(C)C3C(O)CC12C (stereo unspecified)	nt	-0.3	-17.4	nt	nt	nt
C[N+](C)(N)CCOC(=O)C(O)(c1ccccc1)C1CCCCC1 (stereo unspecified)	nt	97.6*	3.9	nt	nt	nt
CC(=O)OC1(C)CC(C)C(=O)C(C(O)CC2CC(=O)NC(=O)C2)C1 (stereo unspecified)	nt	67.6*	-5.1	nt	nt	nt
Cc1nn(Cc2c(Cl)cccc2Cl)c(Cl)c1C(=O)O	-4.0*	9.5	1.6	102.0	-0.822	4.0
C/C1=C\[C@@H](C)C/C=C/[C@H]2[C@@H]3O[C@]3(C)[C@@H](C)[C@H]3[C@H](Cc4c[nH]c5ccccc45)NC(=O)[C@]32C(=O)/C=C/C(=O)[C@@H]1O	96.0	71.9*	-10.9	104.0	-3.16	1.0
SMILES	MEKK2wt PB1 HTS	B2AR ag	ATG4B inhibitor	MEKK3 PB1 HTS	Dynein cargo inh	MEKK2mut PB1 HTS
Cc1ccc(/C=C2\C(=O)NC(=S)N(c3ccc(F)cc3)C2=O)s1	99.0	38.9	-6.2	100.0	-1.52	0.0
COc1cc2c(c(OC)c1OC)-c1ccc(OC)c(=O)cc1C(N)CC2 (stereo unspecified)	nt	17.7	-3.8	nt	nt	nt
COC(=O)c1ccc(NC(=O)NC(=O)Oc2ccccc2)cc1	nt	1.5	3.6	nt	nt	nt
CNC1CCc2cc(OC)c(OC)c(OC)c2-c2ccc(SC)c(=O)cc21 (stereo unspecified)	nt	7.5	-5.4	nt	nt	nt
O=C(O)c1ccc(-n2c(O)c(/C=C3\C=Nc4ccccc43)c(=O)[nH]c2=O)cc1	103.0	-0.7	-1.0	104.0	nt	0.0
C=C(CO)CC1CC(O)[C@]2(C)OC3CC4OC5C[C@]6(C)O[C@]7(C)CCC8OC9C[C@]%10(C)OC%11C(C)=CC(=O)OC%11CC%10OC9C[C@@H](C)C8OC7CC6O[C@]5(C)C/C=C\C4OC3CC2O1 (stereo partly specified)	100.0	0.2	-7.2	105.0	-0.966	4.0
COc1ccc(C(=O)OC2C[C@H]3CC[C@@H](C2)N3O)cc1OC (stereo partly specified)	103.0	62.1*	-5.5	102.0	nt	5.0
Nc1cc(Cl)c2nonc2c1[N+](=O)[O-]	101.0	72.7*	1.1	116.0	-4.19*	0.0
CCn1nc(-c2cccs2)nc2c(=O)n(C)c(=O)nc1-2	nt	101.6*	86.0*	nt	nt	nt
CN1C(=O)/C(=C/c2cccn2-c2ccc3ccccc3c2)C(=O)NC1=S	75.0	46.6*	6.5	95.0	0.305	-12.0
COc1cc2c(c(OC)c1OC)-c1ccc(SC)c(=O)cc1C(N)CC2 (stereo unspecified)	nt	8.6	4.2	nt	nt	nt
CNCC[C@@H](Oc1ccc(C(F)(F)F)cc1)c1ccccc1	nt	23.2	8.6	nt	nt	nt
O=C1NC(=O)N(Cc2ccc(F)cc2)C(=O)/C1=C\c1ccc([N+](=O)[O-])s1	89.0	-43.5	12.5	92.0	-5.03*	-10.0
C=C(C=O)CC1CC(O)[C@]2(C)OC3CC4OC5C[C@]6(C)O[C@]7(C)CCC8OC9C[C@]%10(C)OC%11C(C)=CC(=O)OC%11CC%10OC9C[C@@H](C)C8OC7CC6O[C@]5(C)CC5OC5C4OC3CC2O1 (stereo partly specified)	105.0	107.0*	-13.9	103.0	1.31	6.0
O=C1CCC[C@@H]2C[C@@]3(C[C@@H]4CCN1[C@H]24)Nc1cc(Cl)ccc1NC3=NCc1ccccc1	nt	6.2	-2.4	nt	nt	nt
COc1ccc(/C=C2/C(=O)NC(=S)N(C3CC3)C2=O)cc1CN1C(=O)c2ccccc2C1=O	103.0	-8.5	-10.2	100.0	-3.61*	6.0
CN1C2CCC1CC(OC(=O)c1cccc(O)c1)C2 (stereo unspecified)	nt	-0.6	-23.2	nt	nt	nt

Source: PubChem BioAssay (several laboratories)
